ChEMBL document CHEMBL3525963, “Tissue distribution and elimination of [14C]apixaban in rats” (Drug Metab Dispos, 2011)

Key:
Type in all cases: ADME, organism-based
Conditions in all cases: in vivo
Rattus norvegicus [1] = assay: Biodistribution in male Sprague-Dawley rat salivary gland at 5 mg/kg, po administered as single dose measured after 4 hrs; design: dose 5 mg/kg, dosed compound name [14C]-apixaban, route oral
Rattus norvegicus [2] = assay: Biodistribution in pregnant Sprague-Dawley rat placenta at 5 mg/kg, po administered as single dose measured after 1 hr; design: dose 5 mg/kg, dosed compound name [14C]-apixaban, route oral
Pancreas = assay: Biodistribution in pregnant Sprague-Dawley rat pancreas at 5 mg/kg, po administered as single dose measured after 48 hrs; design: dose 5 mg/kg, dosed compound name [14C]-apixaban, route oral
Summary of the method: (§1)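 Pregnant SD rats (270-319 g) were fasted overnight and given one oral gavage of 5 mg/kg (100 μCi/kg) in 0.5% Tween 80 in Labrafil. One rat was euthanized per time point (0.5, 1, 4, 8, 24, 48 h) and the carcass frozen. 40 µm sagittal sections were phosphor-imaged against [14C]glucose standards and results reported as µg eq/g; LLOQ 0.037 µg eq/g.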

Harderian gland = assay: Biodistribution in female Sprague-Dawley rat harderian gland at 5 mg/kg, po administered as single dose measured after 1 hr; design: dose 5 mg/kg, dosed compound name [14C]-apixaban, route oral
Summary of the method: (§2)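 [¹⁴C]Apixaban given by oral gavage at 5 mg/kg (100 μCi/kg) in 0.5% Tween 80 in Labrafil (1.0 mg/mL dosing solution) to rats fasted overnight through 4 h post-dose. One rat per time point; carcass frozen in hexane/dry ice. Quantitative whole-body autoradiography used 40 µm sagittal sections and a phosphor imaging plate calibrated with [¹⁴C]glucose standards (0.001–6.5 μCi/g). Read-out in µg eq apixaban/g; LLOQ 0.037 μg eq/g.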

Rattus norvegicus [3] = assay: Biodistribution in pregnant Sprague-Dawley rat bone marrow at 5 mg/kg, po administered as single dose measured after 48 hrs; design: dose 5 mg/kg, dosed compound name [14C]-apixaban, route oral
Summary of the method: (§3)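 Fasted pregnant SD rats (n=6, 270-319 g) each received one oral gavage dose of [14C]apixaban, 5 mg/kg (100 μCi/kg), in 0.5% Tween 80/Labrafil. One rat was killed at each of 0.5, 1, 4, 8, 24 and 48 h. Carcasses were frozen in hexane/dry ice, cut into 40 µm sagittal sections, exposed to phosphor plates and quantified against [14C]glucose standards as µg eq/g. LLOQ was 0.037 µg eq/g.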

Rattus norvegicus [4] = assay: Biodistribution in fetal blood of pregnant Sprague-Dawley rat at 5 mg/kg, po administered as single dose measured after 0.5 hrs; design: dose 5 mg/kg, dosed compound name [14C]-apixaban, route oral
Summary of the method: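 Pregnant rats, 270-319 g and fasted overnight, received [14C]apixaban by oral gavage at 100 μCi/kg in 0.5% Tween 80/Labrafil. One dam per time point was euthanized and frozen in hexane/dry ice. Fetal tissue radioactivity was measured by QWBA on 40 µm sagittal sections calibrated with [14C]glucose standards. Values are in µg eq/g, with LLOQ 0.037 μg eq/g.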

Muscle tissue [5] = assay: Biodistribution in pregnant Sprague-Dawley rat muscle at 5 mg/kg, po administered as single dose measured after 48 hrs; design: dose 5 mg/kg, dosed compound name [14C]-apixaban, route oral; summary of the method: as §1
Rattus norvegicus [6] = assay: Biodistribution in male Sprague-Dawley rat pituitary gland at 5 mg/kg, po administered as single dose measured after 24 hrs; design: dose 5 mg/kg, dosed compound name [14C]-apixaban, route oral
Summary of the method: (§4)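 Fasted male SD rats (225-252 g) each received one oral gavage dose of [14C]apixaban, 5 mg/kg (100 μCi/kg), in 0.5% Tween 80/Labrafil vehicle. One rat was killed per time point, from 0.5 to 168 h. Frozen carcasses were cut into 40 µm sagittal whole-body sections and read by QWBA phosphor imaging against [14C]glucose calibrants. Results are in µg apixaban eq/g; BLQ <0.037 µg eq/g.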

Rattus norvegicus [7] = assay: Biodistribution in pregnant Sprague-Dawley rat placenta at 5 mg/kg, po administered as single dose measured after 4 hrs; design: dose 5 mg/kg, dosed compound name [14C]-apixaban, route oral
Lung [8] = assay: Biodistribution in male Sprague-Dawley rat lung at 5 mg/kg, po administered as single dose measured after 72 hrs; design: dose 5 mg/kg, dosed compound name [14C]-apixaban, route oral; summary of the method: as §4
[9] = Drug level in lactating Sprague-Dawley rat milk at 5 mg/kg, po administered as single dose after 24 hrs; design: dose 5 mg/kg, dosed compound name [14C]-apixaban, route oral
Blood [10] = assay: AUC (0 to infinity) in pregnant Sprague-Dawley rat blood at 5 mg/kg, po administered as single dose; design: time infinity, dose 5 mg/kg, dosed compound name [14C]-apixaban, route oral
Lung [11] = assay: Biodistribution in pregnant Sprague-Dawley rat lung at 5 mg/kg, po administered as single dose measured after 48 hrs; design: dose 5 mg/kg, dosed compound name [14C]-apixaban, route oral; summary of the method: as §1
Spleen [12] = assay: Biodistribution in female Sprague-Dawley rat spleen at 5 mg/kg, po administered as single dose measured after 8 hrs; design: dose 5 mg/kg, dosed compound name [14C]-apixaban, route oral; summary of the method: as §2
Heart [13] = assay: Biodistribution in male Sprague-Dawley rat heart at 5 mg/kg, po administered as single dose measured after 4 hrs; design: dose 5 mg/kg, dosed compound name [14C]-apixaban, route oral
Summary of the method: (§5)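 [14C]apixaban (1.0 mg/mL, 20 μCi/mL) in 0.5% Tween 80 in Labrafil, given by oral gavage at 100 μCi/kg to male rats (225-252 g) fasted overnight through 4 h post-dose. One rat per time point. Carcasses frozen in hexane/dry ice and cut into 40 µm sagittal sections. QWBA read on phosphor plates against [14C]glucose standards, reported as µg eq/g. LLOQ 0.037 µg eq/g.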

Lung [14] = assay: Biodistribution in male Sprague-Dawley rat lung at 5 mg/kg, po administered as single dose measured after 1 hr; design: dose 5 mg/kg, dosed compound name [14C]-apixaban, route oral; summary of the method: as §5
Blood [15] = assay: AUC (0 to infinity) in lactating Sprague-Dawley rat blood at 5 mg/kg, po administered as single dose; design: time infinity, dose 5 mg/kg, dosed compound name [14C]-apixaban, route oral
Heart [16] = assay: Biodistribution in male Sprague-Dawley rat heart at 5 mg/kg, po administered as single dose measured after 24 hrs; design: dose 5 mg/kg, dosed compound name [14C]-apixaban, route oral; summary of the method: as §4
Blood [17] = assay: Biodistribution in male Sprague-Dawley rat blood at 5 mg/kg, po administered as single dose measured after 72 hrs; design: dose 5 mg/kg, dosed compound name [14C]-apixaban, route oral; summary of the method: as §4
Muscle tissue [18] = assay: Biodistribution in female Sprague-Dawley rat muscle at 5 mg/kg, po administered as single dose measured after 8 hrs; design: dose 5 mg/kg, dosed compound name [14C]-apixaban, route oral; summary of the method: as §2
Brain = assay: Biodistribution in male Sprague-Dawley rat brain at 5 mg/kg, po administered as single dose measured after 4 hrs; design: dose 5 mg/kg, dosed compound name [14C]-apixaban, route oral
Rattus norvegicus [19] = assay: Biodistribution in female Sprague-Dawley rat pituitary gland at 5 mg/kg, po administered as single dose measured after 0.5 hrs; design: dose 5 mg/kg, dosed compound name [14C]-apixaban, route oral
Summary of the method: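 [14C]apixaban (20 μCi/mL in dosing solution) in 0.5% Tween 80 in Labrafil given by oral gavage to fasted female rats, 206-213 g, at 100 μCi/kg. One rat per time point was euthanized and snap-frozen. Sagittal 40 µm whole-body sections were read by QWBA phosphor imaging against [14C]glucose standards. Results are in µg eq apixaban/g, with LLOQ 0.037 μg eq/g.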

Heart [20] = assay: Biodistribution in female Sprague-Dawley rat heart at 5 mg/kg, po administered as single dose measured after 4 hrs; design: dose 5 mg/kg, dosed compound name [14C]-apixaban, route oral; summary of the method: as §2
Rattus norvegicus [21] = assay: Biodistribution in pregnant Sprague-Dawley rat bone marrow at 5 mg/kg, po administered as single dose measured after 24 hrs; design: dose 5 mg/kg, dosed compound name [14C]-apixaban, route oral; summary of the method: as §3
Muscle tissue [22] = assay: Biodistribution in pregnant Sprague-Dawley rat muscle at 5 mg/kg, po administered as single dose measured after 4 hrs; design: dose 5 mg/kg, dosed compound name [14C]-apixaban, route oral
Spleen [23] = assay: Biodistribution in pregnant Sprague-Dawley rat spleen at 5 mg/kg, po administered as single dose measured after 8 hrs; design: dose 5 mg/kg, dosed compound name [14C]-apixaban, route oral

Radiolabel recovery (Rattus norvegicus [1]): 0.54 ugequiv/g
Radiolabel recovery (Rattus norvegicus [2]): 0.74 ugequiv/g
Radiolabel recovery (Pancreas): Not detected assumed BLQ
Radiolabel recovery (Harderian gland): 0.64 ugequiv/g
Radiolabel recovery (Rattus norvegicus [3]): Not detected assumed BLQ
Radiolabel recovery (Rattus norvegicus [4]): 0.27 ugequiv/g
Radiolabel recovery (Muscle tissue [5]): Not detected assumed BLQ
Radiolabel recovery (Rattus norvegicus [6]): Not detected assumed BLQ
Radiolabel recovery (Rattus norvegicus [7]): 1.06 ugequiv/g
Radiolabel recovery (Lung [8]): Not detected assumed BLQ
Radiolabel recovery [9]: 0.31 µg/mL
AUC (Blood [10]): 7200 ngequiv.hr/g
Radiolabel recovery (Lung [11]): Not detected assumed BLQ
Radiolabel recovery (Spleen [12]): 0.13 ugequiv/g
Radiolabel recovery (Heart [13]): 0.45 ugequiv/g
Radiolabel recovery (Lung [14]): 0.7 ugequiv/g
AUC (Blood [15]): 1960 ngequiv.hr/g
Radiolabel recovery (Heart [16]): Not detected assumed BLQ
Radiolabel recovery (Muscle tissue [18]): 0.08 ugequiv/g
Radiolabel recovery (Brain): < 0.037 ugequiv/g
Radiolabel recovery (Rattus norvegicus [19]): 0.43 ugequiv/g
Radiolabel recovery (Heart [20]): 0.51 ugequiv/g
Radiolabel recovery (Rattus norvegicus [21]): Not detected assumed BLQ
Radiolabel recovery (Muscle tissue [22]): 0.5 ugequiv/g
Radiolabel recovery (Spleen [23]): 0.05 ugequiv/g
SMILES: COc1ccc(-n2nc(C(N)=O)c3c2C(=O)N(c2ccc(N4CCCC[14C]4=O)cc2)CC3)cc1
Radiolabel recovery (Blood [17]): Not sampled as not visualised in autoradiograph
